Reference: PubChem BioAssay
A number with no mark means an inactive call. Results filed as inconclusive are left out. Activity calls are given as the source filed them.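 How the source made its calls, unless noted: active means cell viability at or below a set limit in both duplicate runs, the limit being the all-compound median minus 4 SD (cut at about 23% in these data, passing the limit was not always enough); inconclusive means no clear call, values can overlap the other calls; inactive means the rest.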

Key:
[1] = S. cerevisiae growth inhibition in permissive medium (OD615), pilot counter-assay for S. cerevisiae lifespan shortening project, permissive growth control (AID 705;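 active means growth inhibition above 25% in both replicates, a cutoff set 3 SD above the mean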); conditions: OD615, 24 h, at 10 µM, active compounds read high
Summary of the method: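 Material: engineered DeaD yeast; compound dosing: one dose 10 µM, DMSO 0.25% final; measure: yeast growth inhibition indicated by reduced 24 h OD615; detection: OD615 turbidity read; incubation: cells pre-grown 4 h, then 24 h compound exposure, 30 °C humidified; medium: permissive synthetic complete medium with raffinose and galactose carbon sources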

[2] = S. cerevisiae growth inhibition in restrictive medium, OD615, pilot screen, restrictive growth control, yeast lifespan reduction project (AID 706;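 active means growth inhibition above a set limit, 3 SD over mean compound inhibition, in both replicates, cut at about 43% in these data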;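 further: modified DeaD lifespan yeast strain shifted to restrictive glucose medium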); conditions: OD615, 48 h, at 10 µM, active compounds read high
Summary of the method: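 material = engineered S. cerevisiae DeaD strain | medium = glucose-based CSMM-D restrictive medium | times = 4 h pre-incubation, 48 h exposure at 30 °C | technique = OD615 absorbance reading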

[3] = doxorubicin toxicity protection in MRP-1 cells – H69AR cells, CellTiter-Glo, duplicate, MRP-1 activator project, pilot screen (AID 807;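 active means viability increase at or above a cutoff of the median across tested compounds plus 3 SD, cut at about 8.5% in these data, passing the limit was not always enough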;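 further: compound pretreatment 18-22 h then 72 h combined with doxorubicin; 0% = doxorubicin alone and 100% = vehicle without doxorubicin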); conditions: H69AR viability with doxorubicin, CellTiter-Glo luminescence; at 10 µM; active compounds read high
[4] = viability of HCT116 without oncogenic beta-catenin – human colon tumor cells, pilot screen (AID 823); conditions: HCT116 beta-catenin knockout viability, CellTiter-Glo, 60 h; at 10 µM; active compounds read low;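 further: 0% = wells killed by 20 µM Hyamine and 100% = untreated DMSO cell wells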
[5] = viability of PTEN-null HCT116 cells – cell-based, HCT116 clonal line, CellTiter-Glo, pilot screen (AID 824;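 active means viability at or below 27.92% in each of two runs, the all-compound median minus 4 SD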;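 further: 0% = 20 µM Hyamine control and 100% = vehicle cell control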); conditions: HCT116 PTEN-deleted viability, 60 h, at 10 µM, active compounds read low
[6] = RAM pathway blockade in budding yeast – dse1pr::URA3 reporter, 5-FOA selection, pilot screen (AID 869;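 active means inhibition over a set limit, the all-compound mean plus 3 SD, in both replicate runs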;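 further: 0% = DMSO wells with no growth and 100% = 10 µM 1-NA-PP1 with full growth; RAM network block rescues cells from 5-FOA so hits raise OD615 growth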); conditions: S. cerevisiae dse1pr::URA3 5-FOA growth, OD615, 2 d; at 10 µM; active compounds read high; strain carries analog-sensitive mutant Cbk1 kinase
[7] = RAM signaling pathway blockade in yeast – S. cerevisiae, Pdr1DBD-CYC8 efflux-inhibited sensitized strain, primary screen (AID 1298;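 active means RAM network inhibition above 8.4% in each of two replicates, 3 SD over the compound average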;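 further: 0% = DMSO untreated cells without growth and 100% = 10 µM 1-NA-PP1 full growth; higher means more yeast growth rescued from 5-FOA killing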); conditions: S. cerevisiae cbk1-as DSE1-URA3 strain, 5-FOA growth OD615, 2 d; at 50 µM; active compounds read high

Compound	growth inhibition [1]	growth inhibition [2]	viability increase [3]	viability [4]	viability [5]	inhibition [6]	RAM network inhibition [7]
O=C(Cn1cc2c(n1)CCCCC2)NC1CCN(Cc2ccccc2)CC1	-6.81%	2.45%	-1.57%	86.5%	83.4%	2.21%	7.63%
Cn1c(=O)oc2cc(S(=O)(=O)N3CCC(C(=O)N4CC=C(c5ccccc5)CC4)CC3)ccc21	-0.22%	4.63%	0.15%	98.9%	94.8%	0.01%	6.76%
O=C(Nc1ccc(F)cc1F)N1CCN(C/C=C/c2ccccc2)CC1	-1.48%	2.67%	0.1%	86.7%	89%	2.04%	0.95%
O=C(NC1CCS(=O)(=O)C1)c1ccccc1C(=O)c1ccccc1 (configuration not stated)	-15.2%	-9.07%	-0.35%	102%	99.1%	2.46%	9.61%
Cc1cccc(C)c1NC(=O)C1(NC(=O)c2cnccn2)CCCCC1	-12.1%	0.045%	-2.5%	98.4%	95.1%	1.21%	0.32%
COc1cc2c(cc1OC)C(C(=O)NC1CC1)C1c3ccccc3CCN1C2=O (configuration not stated)	-17.8%	-13.4%	-1.28%	95.8%	97.3%	0.58%	0.1%
CCCOC(=O)CSC1=C(C#N)C(c2ccccc2Cl)CC(=O)N1 (configuration not stated)	1.49%	-25.7%	-1.57%	66.3%	75.5%	1.75%	2.16%
Nc1nc(Nc2ccccc2Br)nc(C(F)(F)F)n1	-3.56%	4.02%	0.23%	104%	93.4%	1.84%	0.72%
CC(c1ccccc1)C1C(C#N)=C(N)OC2=C1C(=O)CC(C)(C)C2 (configuration not stated)	-6.48%	-7.79%	-5.71%	78.4%	78.9%	1.78%	25.6% (active)
CCOC(=O)C1=C(N)OC2=C(C(=O)CCC2)C1c1ccccc1OCC (configuration not stated)	-3.85%	-4.66%	-0.08%	100%	103%	1.05%	8.68%
CCCCn1c(C(C)NC(=O)CCC)nc2ccccc21 (configuration not stated)	-1.25%	-0.375%	1.35%	86.2%	91%	0.88%	7.23%
CCOC(=O)C(C)Sc1nc2c(c(=O)[nH]c(=O)n2C)n1Cc1ccc(Cl)cc1 (configuration not stated)	-3.52%	1.73%	-4.04%	92.6%	91.6%	-0.265%	2.79%
CCOc1ccc(-n2c(Cc3cc(=O)[nH]c(=O)[nH]3)nnc2SCc2cccnc2)cc1	2.83%	5.83%	1.08%	107%	105%	1.84%	0.84%
O=C(c1cc2ccccn2n1)N1CCCC1	-5.76%	-2.7%	-1.17%	103%	100%	1.79%	6.63%
O=C(OC1CCCCC1)c1ccc(NC(=O)c2ccco2)cc1	-1.26%	-7.55%	-2.73%	70.1%	77.5%	0.87%	2.81%
Cc1ccc(S(=O)(=O)/N=C(/Nc2nc(C)cc(C)n2)N2CCOCC2)cc1	-0.825%	-15.5%	-3.21%	98.7%	97.4%	1.6%	4.96%
O=C1CCCc2c1[nH]c1c(Br)cccc21	5.96%	-1.3%	0.96%	108%	105%	0.425%	3.4%
COc1ccc(OC)c(NC(=O)NC2(C(F)(F)F)Oc3ccccc3O2)c1	-4.07%	0.635%	-6.83%	54.9%	71.5%	0.25%	4.64%

Compound	growth inhibition [1]	growth inhibition [2]	viability increase [3]	viability [4]	viability [5]	inhibition [6]	RAM network inhibition [7]
O=C(NCc1cccs1)C1CCCN(S(=O)(=O)c2cccc3cccnc23)C1 (configuration not stated)	8.41%	2.37%	-1.59%	94.8%	90.4%	1.41%	2.64%
CC(c1ccc(Br)cc1)N1CC23C=CC(O2)C(C(=O)O)C3C1=O (configuration not stated)	0.305%	6.24%	-0.16%	102%	99.7%	1.27%	-1.25%
CC(=O)NCCc1nc2ccccc2n1Cc1ccccc1	1.21%	-2.44%	-2%	106%	98.8%	1.33%	3.58%
CCn1cc(C2=NC(C(C)C)CO2)c2ccccc21 (configuration not stated)	-12%	-6.49%	-2.74%	99.2%	95.9%	1.54%	2.06%
CC(C)n1c(SCCCc2ccccc2)nc2c1c(=O)[nH]c(=O)n2C	-6.04%	4.52%	-0.9%	92.2%	87.5%	1.95%	8.85%
CCc1ccc(NC(=O)CN(c2ccc3c(c2)OCO3)S(=O)(=O)c2c(C)noc2C)cc1	-16.8%	-11.4%	0.12%	85.5%	80.5%	3.38%	9.54%
Cc1nnc(Sc2nc3c(c(=O)[nH]c(=O)n3C)n2CCc2ccccc2)s1	-17.6%	-13.6%	-0.89%	102%	100%	0.16%	8.3%
CC(=O)NC(NC(C)=O)c1ccc(N(C)C)cc1	2.72%	16.3%	-0.12%	100%	100%	-0.22%	-0.26%
O=C(CSc1nnc(Cc2cc(=O)[nH]c(=O)[nH]2)n1-c1ccccc1)N1CCCCC1	-4.77%	5.95%	-2.54%	99.7%	90.4%	1.02%	-2.08%
CC(=O)N1CCc2c(sc(NC(=O)C3CC3)c2-c2nc3ccccc3s2)C1	0.95%	-2.89%	-3.03%	65.4%	63.4%	1.99%	4.93%
CCc1nc(SCC(=O)c2ccc(C)c(C)c2)n[nH]1	-9.29%	4.11%	2.14%	102%	104%	0.56%	6.63%
Cc1cc(=O)oc2cc3c(cc12)OCCN3	5.96%	2.04%	-1.47%	93%	97.6%	2.65%	3.78%
O=C(Cn1cc2c(n1)CCCCC2)NCc1ccccc1	-13.4%	0.525%	-0.82%	102%	86.5%	1.06%	3.47%
CCN1C(=O)CSc2ccc(C(=O)OC)cc21	-6.5%	-12.7%	-1.33%	95.6%	90.3%	1.39%	-0.69%
Clc1ccc(-n2ncc3c(NCC4CCCO4)ncnc32)cc1 (configuration not stated)	-7.04%	-19.4%	-5.71%	37.6%	37.2%	0.57%	8.53%
CCCCNC(=O)CS(=O)Cc1nc(-c2cccs2)oc1C (configuration not stated)	-3.47%	21.5%	-0.37%	97.6%	95.7%	1.57%	0.54%
O=C(NCc1ccccc1)c1ccc(CN2CCOCC2)cc1	7.58%	2.15%	-0.24%	100%	104%	0.89%	9.41%
CCN(CC)CCCN1C(=O)C(O)=C(C(C)=O)C1c1ccc(OC)cc1OC (configuration not stated)	-0.68%	-3.67%	-2.64%	98.5%	92.4%	1.03%	1.44%
